Only some compounds are listed: those with a hit (about 5.1% of all), similar ones and a draw of the others.
STAT1 blocker = inhibitors of IFN-gamma induced STAT1 signaling | NIH 3T3 STAT1-luciferase reporter, luminescence | inhibition, % at 5.5 µM | actives 0.35% (n = 200,000);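 active = inhibition above a set limit, the mean inhibition across all tested compounds plus 3 SD, cut at about 34% in these data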;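 note: 0% = IFN-gamma with DMSO and 100% = IFN-gamma with 300 µM nifuroxazide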
NF-kB expr up = compounds increasing NF-kB expression in human neuronal cells; actives 1.6% (n = 190,000); fold change at 12.5 µM; NF-kB reporter expression; stronger effect = higher value; in the data active = fold change above about 3.3
APP 5'UTR act = APP 5'UTR luciferase reporter activation | SH-SY5Y APP 5'UTR luciferase reporter, luminescence; zero percent = DMSO vehicle wells | activation, % at 2 µM | actives 1% (n = 190,000) | AID 1276;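 active = activation above a set limit, based on mean plus 3 SD of controls, cut at about 140% in these data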
STAT3 inh = inhibitors of IL-6 induced STAT3 signaling; inhibition, % at 5.5 µM; AID 862; actives 0.89% (n = 190,000); U3A cells, IL-6 STAT3-luciferase reporter, luminescence; host cell line lacks STAT1;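 active = inhibition above the mean inhibition across all screened compounds plus 3 SD, cut at about 44% in these data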;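 note: 0% = DMSO only wells and 100% = 100 µM nifuroxazide control wells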
STAT3 activator = activators of IL-6 induced STAT3 signaling | U3A cells, IL-6 STAT3-luciferase reporter, luminescence; 100% = signal with IL-6 EC80 alone | activation (% of control), % at 5.6 µM | actives 0.91% (n = 190,000) | AID 871;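 active = activation above the screen-wide mean of compound activation plus 3 SD, cut at about 130% in these data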;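 note: 0% = background luminescence of wells with medium and substrate only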
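Test system: Human STAT1-deficient U3A cells with stable STAT3-luciferase reporter | Also added: Interleukin-6, 33 ng/mL | Timing: Compound pre-incubation 1 h before IL-6, then 6 h stimulation at 37 °C | Technique: Luciferase reporter luminescence | Read-out: Percent of IL-6-only median luminescence | Benchmarks: IL-6-only wells as 100% reference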
STAT1 activator = activators of IFN-gamma induced STAT1 signaling | actives 2.6% (n = 200,000) | activation (% of control), % at 5.5 µM | NIH 3T3 STAT1-luciferase reporter, luminescence; 100% = IFN-gamma alone, no compound;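 active = activation above the screen-wide mean activation plus 3 SD, cut at about 130% in these data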;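 note: raw ratio to IFN-gamma control signal so 100% means no change and 0% no light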
* marks the source's active call; other numbers are inactive results; / = not tested or not shown.

SMILES	STAT1 blocker	NF-kB expr up	APP 5'UTR act	STAT3 inh	STAT3 activator	STAT1 activator
COC(=O)CSc1nc(-c2cccs2)ccc1C#N	-37	7.3*	152*	-4	108	133*
COc1ccc(CCNC(=O)C(=O)N2CCCC2)cc1OC	13	1.1	-3	10	96	86
O=C(N/N=C/C=C/c1ccccc1)NC1CCCCC1	-19	1.2	0	6	101	116
Cc1noc(NS(=O)(=O)c2ccc(N/C=C/C(=O)c3ccc4c(c3)OCO4)cc2)c1C	-17	1.3	-5	-6	113	116
O=C(CCCOc1ccc(Cl)cc1Cl)N1CCN(c2ccccn2)CC1	-1	0.91	-8	3	103	102
Cc1ccc(/C=C/C2=NN(C)C(=O)CC2)cc1	-24	4.5*	153*	30	75	123
CCC(=O)NC1OC(CO)C(O)C(O)C1O (configuration not stated)	14	0.96	-20	10	95	87
CCn1ccc(C(=O)Nc2ccc(S(=O)(=O)Nc3ccccc3OC)cc2)n1	2	0.81	0	7	94	99
COc1ccc(-n2nc3cc(C)c(NC(=O)C(C)C)cc3n2)cc1	-43	1.1	83	26	79	139*
COc1ccc2nc(N3CCOCC3)cc(C)c2c1	-22	5*	114	28	78	120
CSc1ccc(/C=N/NC(=O)c2cccc(O)c2)cc1	4	4.5*	159*	47*	65	97
O=C(COc1ncnc2ccccc12)c1ccc2c(c1)OCCO2	-45	3.8*	171*	13	91	142*
COC(=O)c1cc2ccsc2n1CC(=O)Nc1ccc(N(C)C)cc1	9	0.96	-1	2	100	91
Cc1ccccc1CC1(CO)CCCN(C(=O)c2ccc3ncccc3c2)C1 (configuration not stated)	-1	0.87	2	-5	104	101
CC(=O)c1c(C)[nH]c(C(=O)NCCC2=CCCCC2)c1C	-37	3.5*	93	14	89	134*
COc1ccc(CC(=O)OCC(=O)NCCc2ccccc2)cc1OC	6	1.2	-17	14	85	95
CCCn1nnc(NC(=O)COc2ccc(C3CCCCC3)cc2)n1	-9	0.86	-10	-16	114	108
CC(=O)Nc1ccc(S(=O)(=O)Oc2cccc(N3C(=O)C4CC=CCC4C3=O)c2)cc1 (configuration not stated)	8	0.63	-18	10	92	93
Oc1c(C=Nc2ccccc2)sc(=S)n1Cc1ccccc1	-4	1.3	4	2	104	104
O=C(NC(=S)Nc1ccccc1F)c1ccc(Br)o1	-30	2.1	41	-14	116	126
Fc1ccc(Nc2ccc3ccccc3n2)c(F)c1	44*	11*	200*	72*	41	58
CC(Cc1ccccn1)NC(=O)CCc1nnc(C2CCCCC2)o1 (configuration not stated)	-9	1.2	5	8	104	108
NC(=O)c1ccccc1NC(=O)/C=C/c1ccc(Cl)cc1	-58	3	160*	28	82	144*
Nc1ccc(Oc2ccc3c(c2)OCO3)cc1	-11	1.2	11	1	104	110
O=C1CCC(=O)N1CC(=O)N(c1ccccc1)c1ccccc1	7	1.7	-13	4	99	92
SMILES	STAT1 blocker	NF-kB expr up	APP 5'UTR act	STAT3 inh	STAT3 activator	STAT1 activator
COc1cccc(C(=O)/C=C/Nc2cc(C)ccc2O)c1	-37	25*	2	-25	124	134*
O=C(Nc1ccccc1)c1ccncc1	-4	1.2	14	-1	101	104
COc1ccc(C2=NN3C(C2)c2ccccc2OC3c2cccs2)cc1 (configuration not stated)	-10	3.8*	155*	-1	104	108
CCOC(=O)c1cnc(-c2ccccc2)nc1N	-56	5*	126	-1	103	146*
COc1cc(C(=O)Nc2ccc(N(C)C)cc2)cc(OC)c1OC	-36	1.3	47	-3	109	133*
Clc1ccc(/C=N/Nc2nc(Cl)nc3ccccc23)cc1	-36	1.6	28	10	93	133*
Cc1ccccc1C1=NC(C(F)(F)F)(C(F)(F)F)c2c(n(C)c(=O)n(C)c2=O)N1	3	0.71	19	-3	105	97
COc1cccc(C(=O)Nc2ccc(N(C)C)cc2)c1OC	-48	2.1	53	-1	101	142*
C=CCn1c(SCC(=O)NC2CCCCC2)nc2ccccc2c1=O	-1	1.3	3	4	104	99
O=C(COC(=O)c1cc[n+]([O-])cc1)Nc1ccc(Cl)cc1[N+](=O)[O-]	-1	1.1	-2	-13	113	101
O=C1CCC(=O)N1N1C(=O)C2C3c4ccccc4C(c4ccccc43)C2C1=O (configuration not stated)	-8	1	-11	8	100	106
COc1ccccc1NC(=O)CSc1nnc(-c2ccncc2)o1	-7	1.1	18	-1	104	106
N#C/C(=C(/O)CCl)c1nc2ccccc2[nH]1	18	1.8	8	-41	134*	84
CC(C)c1ccc(-n2cnn(-c3ncccc3[N+](=O)[O-])c2=O)cc1	-23	8.6*	140*	-4	105	122
Nc1ccc(C(=O)c2cccs2)cc1[N+](=O)[O-]	-7	1.4	3	24	84	106
COc1ccc(OCC(=O)Nc2cccc(-c3nc4ccccc4o3)c2)cc1	-53	1.8	113	5	98	148*
CCCCc1ccc(NC(=O)C2CCCO2)cc1 (configuration not stated)	-33	2.6	89	11	94	130*
O=C(CCCCO)CCCCCCCC[C@H]1N[C@H](CO)[C@H](O)[C@@H]1O[C@@H]1O[C@H](CO)[C@@H](O)[C@H](O)[C@H]1O	-15	1.2	-11	-1	99	114
Fc1cccc(/C=N/N=C/c2cccc(F)c2)c1	-52	1.1	38	18	90	147*
Cn1/c(=N/N=C/c2ccc([N+](=O)[O-])cc2)sc2ccccc21	-35	2	-15	-54	144*	132*
Cc1cccc(NC(=O)c2cnc3scc(C)n3c2=O)c1	-32	3.1	2	-14	120	129*
COc1cccc(C(=O)Nc2cccc(SC)c2)c1	-32	2.7	83	-4	111	129*
